CYP2C19 activ: increases human CYP2C19 enzyme activity; recombinant CYP2C19, luciferin-H EGE luminescence; hits give high values; 0 = fully inhibited enzyme, 1 = untreated enzyme; activation factor at 5 µM; 96,000 tested, under 10 active; AID 1025;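 active = activation factor of at least 2 at 5 µM in the primary screen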
CYP2C9 act: CYP2C9 (human) activation; P11712; recombinant CYP2C9, luciferin-H conversion, luminescence; hits give high values; factor 1 = untreated enzyme, 0 = blocked; activation factor at 5 µM; hit rate 1.4% among 96,000;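 active = activation factor of 2 or more for CYP2C9 at a 5 µM dose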
HIV Rev-RRE inh: disrupts HIV-1 Rev binding to RRE RNA | P05866 | Rev peptide-RRE RNA binding, FRET | inhibition, % at 8 µM | hit rate 0.79% among 97,000;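 active = inhibition above the screen-wide mean plus 3 SD, cut at about 35% in these data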
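System: Cy5-labelled duplex RRE RNA binding fluorescein-labelled HIV Rev peptide; Signal: fluorescein-to-Cy5 FRET, 480 nm excitation; Also added: labelled Rev peptide; Compound: one concentration, 8 µM nominal; Buffer or medium: HEPES pH 7.5 salt buffer with EDTA; Read-out: % inhibition of FRET ratio versus controls; Schedule: 5 min preincubation and 15 min binding, 25 °C.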
CYP2C19 inh: human CYP2C19 inhibition; P33261; CYP2C19 Supersomes, luciferin-H EGE luminescence, 30 min; inhibition, % at 5 µM; hit rate 21% among 96,000; AID 778;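 active = CYP2C19 inhibition above a set limit at 5 µM in the primary screen, cut at about 50% in these data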
Cav3 T inh: blocks human Cav3.2 T-type calcium channel | AID 449739 | B-score at 10 µM | hit rate 4% among 100,000 | O95180 | Cav3.2-expressing cells, Fluo-4 calcium fluorescence FDSS; hits give low values;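 active = single-dose well whose peak fluorescence ratio is a statistical outlier from its plate by either plate-standardised score or position-corrected B-score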
Target sequence (O95180 whole entry, looked up): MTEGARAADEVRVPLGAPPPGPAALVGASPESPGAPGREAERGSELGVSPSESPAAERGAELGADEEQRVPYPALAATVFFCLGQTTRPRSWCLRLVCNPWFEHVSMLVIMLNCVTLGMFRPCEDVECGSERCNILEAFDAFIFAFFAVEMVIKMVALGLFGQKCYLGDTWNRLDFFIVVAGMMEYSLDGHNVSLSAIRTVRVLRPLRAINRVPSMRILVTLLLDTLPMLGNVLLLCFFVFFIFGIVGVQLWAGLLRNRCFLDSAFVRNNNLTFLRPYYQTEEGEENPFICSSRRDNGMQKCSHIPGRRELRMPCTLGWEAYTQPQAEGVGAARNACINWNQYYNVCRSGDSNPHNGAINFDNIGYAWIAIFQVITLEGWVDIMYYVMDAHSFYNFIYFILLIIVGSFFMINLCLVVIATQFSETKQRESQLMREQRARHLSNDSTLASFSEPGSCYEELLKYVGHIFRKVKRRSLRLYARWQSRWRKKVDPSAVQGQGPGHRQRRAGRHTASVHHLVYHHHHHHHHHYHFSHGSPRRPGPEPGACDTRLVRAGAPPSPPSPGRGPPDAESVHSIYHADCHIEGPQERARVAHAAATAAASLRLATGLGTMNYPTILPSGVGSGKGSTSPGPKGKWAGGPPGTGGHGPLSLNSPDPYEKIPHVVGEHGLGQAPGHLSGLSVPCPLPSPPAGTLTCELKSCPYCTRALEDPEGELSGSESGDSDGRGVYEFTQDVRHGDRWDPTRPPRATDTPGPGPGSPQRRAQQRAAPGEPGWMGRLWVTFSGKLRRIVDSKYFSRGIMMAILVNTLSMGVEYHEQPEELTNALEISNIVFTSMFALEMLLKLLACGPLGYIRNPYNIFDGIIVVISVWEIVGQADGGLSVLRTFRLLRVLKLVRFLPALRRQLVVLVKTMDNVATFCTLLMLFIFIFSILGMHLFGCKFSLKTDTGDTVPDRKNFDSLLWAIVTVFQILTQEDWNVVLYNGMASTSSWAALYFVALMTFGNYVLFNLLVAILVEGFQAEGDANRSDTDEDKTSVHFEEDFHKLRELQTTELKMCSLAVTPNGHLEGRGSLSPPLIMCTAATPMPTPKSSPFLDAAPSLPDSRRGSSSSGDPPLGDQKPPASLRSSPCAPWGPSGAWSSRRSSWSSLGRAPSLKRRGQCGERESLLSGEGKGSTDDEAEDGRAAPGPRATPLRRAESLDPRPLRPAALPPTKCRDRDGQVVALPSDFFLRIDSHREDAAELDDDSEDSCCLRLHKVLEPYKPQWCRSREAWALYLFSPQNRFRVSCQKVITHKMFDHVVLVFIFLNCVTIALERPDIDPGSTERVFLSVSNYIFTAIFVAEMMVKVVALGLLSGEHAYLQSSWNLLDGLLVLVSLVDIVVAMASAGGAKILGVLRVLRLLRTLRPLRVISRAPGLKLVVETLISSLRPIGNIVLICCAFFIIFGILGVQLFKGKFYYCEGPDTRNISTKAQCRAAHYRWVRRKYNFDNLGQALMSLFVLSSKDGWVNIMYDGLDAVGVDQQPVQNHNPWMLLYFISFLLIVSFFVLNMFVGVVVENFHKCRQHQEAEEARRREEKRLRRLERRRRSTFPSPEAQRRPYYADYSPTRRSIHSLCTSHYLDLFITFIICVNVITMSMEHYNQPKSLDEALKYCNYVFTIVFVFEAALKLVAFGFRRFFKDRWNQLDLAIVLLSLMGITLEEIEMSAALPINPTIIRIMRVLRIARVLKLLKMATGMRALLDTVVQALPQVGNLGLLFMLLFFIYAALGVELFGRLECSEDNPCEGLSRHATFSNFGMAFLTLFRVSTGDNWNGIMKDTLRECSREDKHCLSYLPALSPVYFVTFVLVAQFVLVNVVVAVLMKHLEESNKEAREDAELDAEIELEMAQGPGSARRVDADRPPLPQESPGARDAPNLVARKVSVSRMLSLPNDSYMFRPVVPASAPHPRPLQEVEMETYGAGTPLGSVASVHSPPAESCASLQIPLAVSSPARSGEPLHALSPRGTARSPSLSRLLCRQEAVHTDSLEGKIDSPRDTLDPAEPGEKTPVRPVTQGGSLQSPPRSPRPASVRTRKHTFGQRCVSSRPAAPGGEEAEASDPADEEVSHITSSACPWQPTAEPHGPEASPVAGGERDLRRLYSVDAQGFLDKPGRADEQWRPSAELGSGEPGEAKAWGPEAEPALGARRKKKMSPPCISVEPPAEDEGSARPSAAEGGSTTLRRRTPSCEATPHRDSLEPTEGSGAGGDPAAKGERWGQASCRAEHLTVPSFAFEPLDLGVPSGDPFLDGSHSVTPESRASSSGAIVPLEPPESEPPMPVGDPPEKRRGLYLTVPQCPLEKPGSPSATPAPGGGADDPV
CYP2C9 inhib: blocks human cytochrome P450 2C9 | P11712 | CYP2C9 Supersomes, luciferin-H conversion, luminescence | inhibition, % at 5 µM | hit rate 20% among 96,000;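 active = blocking of liver enzyme CYP2C9 beyond about 50% at 5 µM, limit read from the data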
Each line names hits and unclear results; the compound was inactive in the other large screens. Shown are actives, neighbours in structure and some others; about 27% of the full set was active somewhere.

O=c1[nH]c2c(s1)C=Nc1ccccc1N2	none (no result: HIV Rev-RRE inh)
CCCNC(=O)c1ccccc1NC(=O)Nc1ccccc1C	CYP2C19 inh 51
CCOC(=O)Cc1csc(NC(=O)c2cnc3scc(C)n3c2=O)n1	none (no result: CYP2C19 activ, CYP2C9 act, CYP2C19 inh, CYP2C9 inhib)
Cc1cc(NC(=O)c2ccccc2)ncc1NC(=O)c1ccco1	CYP2C19 inh 95, CYP2C9 inhib 56
COc1cc(C)c(C(=O)Oc2cc(C)c(C(=O)O)c(O)c2)c(O)c1	Cav3 T inh -4.77 (no result: CYP2C19 activ, CYP2C9 act, HIV Rev-RRE inh, CYP2C19 inh, CYP2C9 inhib)
CSc1nc2ccccc2n1CC(=O)Nc1c(C)cccc1C	none (no result: CYP2C19 activ, CYP2C9 act, CYP2C19 inh, CYP2C9 inhib)
Cn1c(SCC(=O)Nc2nccs2)nnc1-c1ccncc1	none
O=C(CCCSc1nc2ccccc2[nH]1)N1CCN(c2ccc([N+](=O)[O-])cc2)CC1	none
Cc1nc(SCC(=O)N(C)C2CCCCC2)[nH]c(=O)c1Cc1ccccc1	CYP2C19 inh 60, CYP2C9 inhib 69 (no result: Cav3 T inh)
COc1ccc(-c2noc(CCC(=O)N3CCN(c4cc(C)ccc4C)CC3)n2)cc1	CYP2C19 inh 65, Cav3 T inh -6.9, CYP2C9 inhib 78
COc1cc(C(=O)Oc2ccccc2/C=N/NC(=O)c2ccc(Cl)cc2Cl)cc(OC)c1OC	CYP2C9 inhib 97
COc1ccc(OC)c(C2CC(=O)c3c([nH]c(C(=O)OC(C)C)c3C)C2)c1 (configuration not stated)	CYP2C9 inhib 58
Cc1ccc(-c2cc(NC(=O)CSc3n[nH]c(N)n3)n(-c3ccccc3)n2)cc1	none
Cn1cccc1Cc1nnc(SCC(=O)N2CCN(c3ccccc3)CC2)n1-c1ccc(F)cc1	none

Source: PubChem BioAssay (several laboratories)
